Experimental data published in ChEMBL document CHEMBL4689842, “EUbOPEN Chemogenomics Library wave 1” (2021).
Values joined by “and” are separate entries in the source; they are usually repeats but may differ in a detail not shown here. Equal entries are not always repeated.

System: U2OS
Test: Multiplex assay against U2OS
Assay type: toxicity, cell-based
Conditions: human
Outline: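 Live cells were stained at seeding with Hoechst33342, BioTracker Green Microtubule Cytoskeleton Dye, MitoTracker Red and Annexin V Alexa Fluor 680. Following compound addition, they were imaged on a CQ1 microscope at 37°C and 5% CO2 and gated by CellPathfinder machine learning into Hoechst high-intensity objects or normal cells, with normal cells split into healthy, pyknosed or fragmented nuclei and pyknosed cells into mitotic or apoptotic. Tubulin, mitochondrial-mass and membrane-permeability phenotypes are per cents of healthy-nucleus cells.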

[1] = 12 h, 1 µM, compound concentration 1 uM, replicate 1
[2] = 12 h, 1 µM, compound concentration 1 uM, replicate 2
[3] = 12 h, 10 µM, compound concentration 10 uM, replicate 1
[4] = 12 h, 10 µM, compound concentration 10 uM, replicate 2
[5] = 24 h, 1 µM, compound concentration 1 uM, replicate 1
[6] = 24 h, 1 µM, compound concentration 1 uM, replicate 2
[7] = 24 h, 10 µM, compound concentration 10 uM, replicate 1
[8] = 24 h, 10 µM, compound concentration 10 uM, replicate 2
[9] = 48 h, 1 µM, compound concentration 1 uM, replicate 1
[10] = 48 h, 1 µM, compound concentration 1 uM, replicate 2
[11] = 48 h, 10 µM, compound concentration 10 uM, replicate 1
[12] = 48 h, 10 µM, compound concentration 10 uM, replicate 2

SMILES: C=CC(=O)Nc1cc(-n2c(=O)ccc3cnc4ccc(-c5ccc(NS(C)(=O)=O)cc5)cc4c32)ccc1C
- Population Apoptotic (%) [1]: 35%
- Population Fragmented Nuclei (%) [1]: 6%
- Population Healthy Nuclei (%) [1]: 80%
- Population Hoechst High Intensity Objects (%) [1]: 3%
- Population Membrane Permeable-Phenotype (%) [1]: 7%
- Population Mitochondria Different-Phenotype (%) [1]: 4%
- Population Mitotic Cells (%) [1]: 65%
- Population Normal (%) [1]: 96%
- Population Pyknosed Nuclei (%) [1]: 12%
- Population Tubulin-Different-Phenotype (%) [1]: 6%
- Total Cell Count [1]: 164
- Population Apoptotic (%) [2]: 33%
- Population Fragmented Nuclei (%) [2]: 10%
- Population Healthy Nuclei (%) [2]: 77%
- Population Hoechst High Intensity Objects (%) [2]: 7%
- Population Membrane Permeable-Phenotype (%) [2]: 0%
- Population Mitochondria Different-Phenotype (%) [2]: 10%
- Population Mitotic Cells (%) [2]: 66%
- Population Normal (%) [2]: 92%
- Population Tubulin-Different-Phenotype (%) [2]: 10%
- Total Cell Count [2]: 53
- Population Apoptotic (%) [3]: 30%
- Population Fragmented Nuclei (%) [3]: 19%
- Population Healthy Nuclei (%) [3]: 66%
- Population Hoechst High Intensity Objects (%) [3]: 7%
- Population Membrane Permeable-Phenotype (%) [3]: 10%
- Population Mitochondria Different-Phenotype (%) [3]: 26%
- Population Mitotic Cells (%) [3]: 69%
- Population Normal (%) [3]: 92%
- Population Pyknosed Nuclei (%) [3]: 14%
- Population Tubulin-Different-Phenotype (%) [3]: 29%
- Total Cell Count [3]: 173
- Population Apoptotic (%) [4]: 76%
- Population Fragmented Nuclei (%) [4]: 8%
- Population Healthy Nuclei (%) [4]: 54%
- Population Hoechst High Intensity Objects (%) [4]: 9%
- Population Membrane Permeable-Phenotype (%) [4]: 12%
- Population Mitochondria Different-Phenotype (%) [4]: 56%
- Population Mitotic Cells (%) [4]: 23%
- Population Normal (%) [4]: 90%
- Population Pyknosed Nuclei (%) [4]: 36%
- Population Tubulin-Different-Phenotype (%) [4]: 52%
- Total Cell Count [4]: 51
- Population Apoptotic (%) [5]: 28%
- Population Fragmented Nuclei (%) [5]: 6%
- Population Healthy Nuclei (%) [5]: 86%
- Population Hoechst High Intensity Objects (%) [5]: 4%
- Population Membrane Permeable-Phenotype (%) [5]: 4%
- Population Mitochondria Different-Phenotype (%) [5]: 8%
- Population Mitotic Cells (%) [5]: 71%
- Population Normal (%) [5]: 95%
- Population Pyknosed Nuclei (%) [5]: 6%
- Population Tubulin-Different-Phenotype (%) [5]: 12%
- Total Cell Count [5]: 216
- Population Apoptotic (%) [6]: 55%
- Population Fragmented Nuclei (%) [6]: 11%
- Population Healthy Nuclei (%) [6]: 76%
- Population Hoechst High Intensity Objects (%) [6]: 2%
- Population Membrane Permeable-Phenotype (%) [6]: 3%
- Population Mitochondria Different-Phenotype (%) [6]: 15%
- Population Mitotic Cells (%) [6]: 44%
- Population Normal (%) [6]: 97%
- Population Pyknosed Nuclei (%) [6]: 11%
- Population Tubulin-Different-Phenotype (%) [6]: 22%
- Total Cell Count [6]: 79
- Population Apoptotic (%) [7]: 53%
- Population Fragmented Nuclei (%) [7]: 17%
- Population Healthy Nuclei (%) [7]: 69%
- Population Hoechst High Intensity Objects (%) [7]: 3%
- Population Membrane Permeable-Phenotype (%) [7]: 8%
- Population Mitochondria Different-Phenotype (%) [7]: 17%
- Population Mitotic Cells (%) [7]: 46%
- Population Normal (%) [7]: 96%
- Population Pyknosed Nuclei (%) [7]: 13%
- Population Tubulin-Different-Phenotype (%) [7]: 15%
- Total Cell Count [7]: 202
- Population Apoptotic (%) [8]: 84%
- Population Fragmented Nuclei (%) [8]: 21%
- Population Healthy Nuclei (%) [8]: 32%
- Population Hoechst High Intensity Objects (%) [8]: 5%
- Population Membrane Permeable-Phenotype (%) [8]: 22%
- Population Mitochondria Different-Phenotype (%) [8]: 50%
- Population Mitotic Cells (%) [8]: 15%
- Population Normal (%) [8]: 94%
- Population Pyknosed Nuclei (%) [8]: 46%
- Population Tubulin-Different-Phenotype (%) [8]: 33%
- Total Cell Count [8]: 59
- Population Apoptotic (%) [9]: 25%
- Population Fragmented Nuclei (%) [9]: 5%
- Population Healthy Nuclei (%) [9]: 87%
- Population Hoechst High Intensity Objects (%) [9]: 2%
- Population Membrane Permeable-Phenotype (%) [9]: 1%
- Population Mitochondria Different-Phenotype (%) [9]: 14%
- Population Mitotic Cells (%) [9]: 74%
- Population Normal (%) [9]: 97%
- Population Pyknosed Nuclei (%) [9]: 7%
- Population Tubulin-Different-Phenotype (%) [9]: 14%
- Total Cell Count [9]: 360
- Population Apoptotic (%) [10]: 9%
- Population Fragmented Nuclei (%) [10]: 9%
- Population Healthy Nuclei (%) [10]: 81%
- Population Hoechst High Intensity Objects (%) [10]: 3%
- Population Membrane Permeable-Phenotype (%) [10]: 0%
- Population Mitochondria Different-Phenotype (%) [10]: 12%
- Population Mitotic Cells (%) [10]: 90%
- Population Normal (%) [10]: 96%
- Population Pyknosed Nuclei (%) [10]: 9%
- Population Tubulin-Different-Phenotype (%) [10]: 20%
- Total Cell Count [10]: 115
- Population Apoptotic (%) [11]: 77%
- Population Fragmented Nuclei (%) [11]: 15%
- Population Healthy Nuclei (%) [11]: 72%
- Population Hoechst High Intensity Objects (%) [11]: 4%
- Population Membrane Permeable-Phenotype (%) [11]: 10%
- Population Mitochondria Different-Phenotype (%) [11]: 19%
- Population Mitotic Cells (%) [11]: 22%
- Population Normal (%) [11]: 95%
- Population Pyknosed Nuclei (%) [11]: 12%
- Population Tubulin-Different-Phenotype (%) [11]: 9%
- Total Cell Count [11]: 257
- Population Apoptotic (%) [12]: 95%
- Population Fragmented Nuclei (%) [12]: 19%
- Population Healthy Nuclei (%) [12]: 35%
- Population Hoechst High Intensity Objects (%) [12]: 5%
- Population Membrane Permeable-Phenotype (%) [12]: 22%
- Population Mitochondria Different-Phenotype (%) [12]: 33%
- Population Mitotic Cells (%) [12]: 4%
- Population Normal (%) [12]: 94%
- Population Pyknosed Nuclei (%) [12]: 45%
- Population Tubulin-Different-Phenotype (%) [12]: 33%
- Total Cell Count [12]: 54

SMILES: c1ccc(-c2oc3ncnc(NC[C@@H]4CCCO4)c3c2-c2ccccc2)cc1
- Population Apoptotic (%) [1]: 68% and 50%
- Population Fragmented Nuclei (%) [1]: 4%
- Population Healthy Nuclei (%) [1]: 86% and 84%
- Population Mitochondria Different-Phenotype (%) [1]: 12% and 18%
- Population Mitotic Cells (%) [1]: 31% and 50%
- Population Normal (%) [1]: 98% and 95%
- Population Pyknosed Nuclei (%) [1]: 9% and 8%
- Total Cell Count [1]: 173 and 152
- Population Apoptotic (%) [2]: 66% and 25%
- Population Fragmented Nuclei (%) [2]: 6%
- Population Healthy Nuclei (%) [2]: 90%
- Population Hoechst High Intensity Objects (%) [2]: 10% and 18%
- Population Mitochondria Different-Phenotype (%) [2]: 17% and 35%
- Population Mitotic Cells (%) [2]: 33% and 75%
- Population Normal (%) [2]: 89% and 81%
- Population Pyknosed Nuclei (%) [2]: 7% and 4%
- Total Cell Count [2]: 137 and 107
- Population Apoptotic (%) [3]: 78%
- Population Fragmented Nuclei (%) [3]: 12%
- Population Healthy Nuclei (%) [3]: 64%
- Population Hoechst High Intensity Objects (%) [3]: 10%
- Population Membrane Permeable-Phenotype (%) [3]: 20%
- Population Mitochondria Different-Phenotype (%) [3]: 82%
- Population Mitotic Cells (%) [3]: 21%
- Population Normal (%) [3]: 89%
- Population Pyknosed Nuclei (%) [3]: 22%
- Population Tubulin-Different-Phenotype (%) [3]: 93%
- Total Cell Count [3]: 137
- Population Apoptotic (%) [4]: 87%
- Population Fragmented Nuclei (%) [4]: 14%
- Population Healthy Nuclei (%) [4]: 71%
- Population Hoechst High Intensity Objects (%) [4]: 6%
- Population Membrane Permeable-Phenotype (%) [4]: 34%
- Population Mitochondria Different-Phenotype (%) [4]: 56%
- Population Mitotic Cells (%) [4]: 12%
- Population Normal (%) [4]: 93%
- Population Pyknosed Nuclei (%) [4]: 14%
- Population Tubulin-Different-Phenotype (%) [4]: 95%
- Total Cell Count [4]: 61
- Population Apoptotic (%) [5]: 59% and 70%
- Population Fragmented Nuclei (%) [5]: 6%
- Population Healthy Nuclei (%) [5]: 79% and 90%
- Population Hoechst High Intensity Objects (%) [5]: 2% and 3%
- Population Mitochondria Different-Phenotype (%) [5]: 26% and 22%
- Population Mitotic Cells (%) [5]: 40% and 30%
- Population Normal (%) [5]: 97% and 96%
- Population Pyknosed Nuclei (%) [5]: 13% and 5%
- Population Tubulin-Different-Phenotype (%) [5]: 83%
- Total Cell Count [5]: 198 and 202
- Population Fragmented Nuclei (%) [6]: 4% and 8%
- Population Healthy Nuclei (%) [6]: 77% and 87%
- Population Hoechst High Intensity Objects (%) [6]: 6% and 8%
- Population Mitochondria Different-Phenotype (%) [6]: 19% and 29%
- Population Normal (%) [6]: 93% and 91%
- Total Cell Count [6]: 153 and 143
- Population Apoptotic (%) [7]: 82%
- Population Fragmented Nuclei (%) [7]: 8%
- Population Healthy Nuclei (%) [7]: 68%
- Population Hoechst High Intensity Objects (%) [7]: 12%
- Population Membrane Permeable-Phenotype (%) [7]: 34%
- Population Mitochondria Different-Phenotype (%) [7]: 74%
- Population Mitotic Cells (%) [7]: 17%
- Population Normal (%) [7]: 87%
- Population Pyknosed Nuclei (%) [7]: 23%
- Population Tubulin-Different-Phenotype (%) [7]: 95%
- Total Cell Count [7]: 138
- Population Apoptotic (%) [8]: 100%
- Population Fragmented Nuclei (%) [8]: 14%
- Population Hoechst High Intensity Objects (%) [8]: 10%
- Population Membrane Permeable-Phenotype (%) [8]: 21%
- Population Mitochondria Different-Phenotype (%) [8]: 56%
- Population Mitotic Cells (%) [8]: 0%
- Population Normal (%) [8]: 90%
- Population Pyknosed Nuclei (%) [8]: 16%
- Population Tubulin-Different-Phenotype (%) [8]: 81%
- Total Cell Count [8]: 60
- Population Apoptotic (%) [11]: 70%
- Population Fragmented Nuclei (%) [11]: 15%
- Population Healthy Nuclei (%) [11]: 57%
- Population Hoechst High Intensity Objects (%) [11]: 5%
- Population Membrane Permeable-Phenotype (%) [11]: 41%
- Population Mitochondria Different-Phenotype (%) [11]: 61%
- Population Mitotic Cells (%) [11]: 29%
- Population Normal (%) [11]: 94%
- Population Pyknosed Nuclei (%) [11]: 26%
- Population Tubulin-Different-Phenotype (%) [11]: 89%
- Total Cell Count [11]: 134
- Population Apoptotic (%) [12]: 77%
- Population Fragmented Nuclei (%) [12]: 12%
- Population Healthy Nuclei (%) [12]: 75%
- Population Hoechst High Intensity Objects (%) [12]: 10%
- Population Membrane Permeable-Phenotype (%) [12]: 62%
- Population Mitochondria Different-Phenotype (%) [12]: 27%
- Population Mitotic Cells (%) [12]: 22%
- Population Normal (%) [12]: 90%
- Population Pyknosed Nuclei (%) [12]: 12%
- Population Tubulin-Different-Phenotype (%) [12]: 72%
- Total Cell Count [12]: 80
